Bioassay records: PubChem, several laboratories
In the library only some 2.2% were active in any assay of this set; here they are far more common.
HIV Env fusion: HIV envelope-mediated fusion inhibition; HeLa-JRFL Env/CEM21 cell fusion, luciferase; inhibition, % at 12.3 µM; 360,000 compounds, 1.1% hits;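 active = mean replicate inhibition score of at least 50 and every replicate individually at or above 50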;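 note: 0% = plate neutral controls and 100% = maraviroc near 300 nM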
FXN GAA850 act: increases GAA850 frataxin promoter reporter activity; HEK293 lucGAA850 FXN promoter luciferase reporter, 24 h; percent of 10 µM SAHA response; activation, % at 6 µM; 360,000 compounds, 0.56% hits; AID 540364;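 active = activation above the average of all compounds screened plus 3 SD, cutoff fixed separately per campaign, cut at about 7.5% in these data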;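 note: 0% = DMSO wells and 100% = 10 µM SAHA wells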
V-ATPase pHluor: yeast V-ATPase proton transport regulation by pHLuorin; S. cerevisiae, pHLuorin cytosolic pH fluorescence; response, % at 10 µM; 350,000 compounds, 0.37% hits; AID 504577; in the data active = response mostly above about 7.3%, no sharp cut-off; inactive = mostly below about 5.4%; note: actives read high
NR2E3 ag-1: activates human NR2E3 receptor; 360,000 compounds, 0.35% hits; Q9Y5X4; AID 602229; CHO-S Gal4-NCOR/VP16-NR2E3 two-hybrid, luciferase; inhibition of corepressor binding, % at 3.98 µM;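 active = inhibition above the mean of all tested compounds plus 3 SD, cut at about 70% in these data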;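 note: 0% = DMSO with NR2E3 transfected cells and 100% = cells lacking NR2E3 construct; higher means lower luciferase signal from less NR2E3 corepressor binding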
Target sequence (Q9Y5X4 whole entry, looked up, the tested form may be a part): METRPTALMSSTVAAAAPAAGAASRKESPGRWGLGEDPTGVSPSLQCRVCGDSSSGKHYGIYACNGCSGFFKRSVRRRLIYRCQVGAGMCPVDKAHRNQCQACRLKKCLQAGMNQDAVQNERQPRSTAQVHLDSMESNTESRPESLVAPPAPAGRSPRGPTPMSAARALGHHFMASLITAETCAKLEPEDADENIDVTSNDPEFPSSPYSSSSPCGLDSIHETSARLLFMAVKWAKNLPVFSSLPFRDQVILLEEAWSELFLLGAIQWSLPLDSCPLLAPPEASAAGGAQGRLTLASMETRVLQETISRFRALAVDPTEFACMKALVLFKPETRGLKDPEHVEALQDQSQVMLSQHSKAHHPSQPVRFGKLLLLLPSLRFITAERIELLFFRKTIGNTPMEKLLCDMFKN
GalR3 antag: human GalR3 antagonism. 360,000 compounds, 0.44% hits. O60755. AID 651719. HEK293 GalR3-CNG cAMP membrane potential fluorescence; galR3 body fused to GalR1 C-terminus. inhibition, % at 3 µM;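 active = inhibition above the screen-wide average plus 3 SD, cut at about 13% in these data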;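 note: forskolin and galanin both at EC90 stimulate the cells; cAMP rise reported by CNG channel membrane potential dye signal; 0% = forskolin plus galanin with DMSO and 100% = forskolin alone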
Target sequence (O60755 1-299 limits assumed): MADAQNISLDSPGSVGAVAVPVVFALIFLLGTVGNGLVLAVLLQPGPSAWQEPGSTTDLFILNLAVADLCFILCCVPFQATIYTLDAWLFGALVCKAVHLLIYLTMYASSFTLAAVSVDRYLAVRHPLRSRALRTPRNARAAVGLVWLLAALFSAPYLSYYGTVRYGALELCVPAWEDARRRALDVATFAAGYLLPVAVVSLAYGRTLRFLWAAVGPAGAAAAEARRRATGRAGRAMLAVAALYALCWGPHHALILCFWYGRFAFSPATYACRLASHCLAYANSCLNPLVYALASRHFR
NR2E3 ag-2: agonists of human nuclear receptor NR2E3. GST-NR2E3/biotin-RetCOR TR-FRET, 1536-well. inhibition of corepressor binding, % at 4.78 µM. Q9Y5X4. 320,000 compounds, 0.12% hits;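 active = percent inhibition above the cutoff of mean plus 3 SD of all tested compounds, set per screening campaign, cut at about 20% in these data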;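 note: 0% = DMSO wells and 100% = biotin wells as full block of FRET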
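Test system: GST-NR2E3 and biotin-RetCOR proteins | Quantity: 1.35 nM GST-tagged NR2E3 final | Medium: Tris pH 7.5 | Also added: 7 nM biotin-RetCOR | Dosing: Compound at 4.8 µM, single dose | Timing: 5 h at 4 °C | Detection: Time-resolved FRET | Read-out basis: Percent inhibition | Benchmarks: Biotin wells as high control, 0.6% DMSO wells as low control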
VATPase regulator: yeast V-ATPase proton transport regulation. shares compounds with V-ATPase pHluor. S. cerevisiae pHLuorin cytosolic pH. response, % at 10 µM. 980 compounds, 2% hits. AID 602197; in the data active = response above about 24%;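 note: plate controls were vehicle wells for no effect and positive control wells for full effect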
Numbers without * were called inactive; · = no result shown; [ ] = dose if it differs, or a comment.

SMILES | HIV Env fusion | FXN GAA850 act | V-ATPase pHluor | NR2E3 ag-1 | GalR3 antag | NR2E3 ag-2 | VATPase regulator
O=C(NC(=S)Nc1cccc(S(=O)(=O)NC2=NCCC2)c1)c1cc(-c2ccco2)nc2ccccc12 | -273 | -1 | 13* | -2 | 0 | -1 | -3
Cc1csc(NC(=O)CSc2nncn2C)n1 | · | -1 | 13* | -9 | 1 | -2 | -2
COc1ccc(OC)c(-n2c(SCC(=O)NCc3ccco3)nnc2-c2c[nH]c3ccccc23)c1 | 35 | 0 | 12* | 31 | · | 3 | -2
COc1ccccc1OCc1ccc(C(=O)Nc2ccccc2F)cc1 | -17 | 1 | 1 | -19 | 5 | 3 | ·
Cc1ccc(-n2ncc3c2CCCC3NC(=O)c2ccoc2)cc1C (stereo not drawn) | · | -1 | 1 | 10 | -4 | 0 | ·
CCOC(=O)CC(=O)CSc1nnc2c(n1)[nH]c1ccccc12 | -138 | 0 | -3 | -61 | -6 | 3 | -1
CCOc1ccccc1Nc1nc(-c2sc(C)nc2C)cs1 | -12 | 3 | 8.3* | -49 | -4 | 4 | -1
CCCN(C(=O)COc1ccc(C(C)=O)cc1OC)C1CCS(=O)(=O)C1 (stereo not drawn) | · | 0 | 10* | 18 | -5 | 5 | -5
Cc1cc(C)c(OCCOCCN2CCNCC2)c(C)c1 | 17 | -1 | 16* | -3 | -3 | -4 | 0
CCCC#Cc1cnc2c(c1)C(=O)N([C@@H](C)CO)C[C@@H](C)[C@@H](CN(C)C(=O)C1CCC1)O2 | 12[16.7 µM] | · | · | · | · | · | ·
Fc1ccc(CNC(=S)Nc2cccc(C(F)(F)F)c2)cc1 | · | 2 | -1 | 33 | 0 | -1 | ·
O=C(Nc1nnc(-c2ccccc2Cl)o1)c1ccco1 | -8 | 3 | 11* | -57 | -5 | 3 | 1
C[C@@H]1CN([C@H](C)CO)C(=O)c2cccc(NC(=O)c3cnccn3)c2O[C@H]1CN(C)CC1CCCCC1 | 25[16.7 µM] | · | · | · | · | · | ·
Cc1onc(-c2ccccc2)c1C(=O)c1c[nH]c(C(=O)NCc2ccncc2)c1 | 2 | 1 | 11* | -21 | 3 | 0 | 2
C[C@@H]1CN([C@H](C)CO)C(=O)c2cc(NC(=O)CCN3CCOCC3)ccc2O[C@@H]1CN(C)Cc1ccc(Cl)c(Cl)c1 | -9[16.7 µM] | · | · | · | · | · | ·
COc1cc(NC(=O)Cn2cnc3c(NCc4ccccc4)ncnc32)cc(OC)c1OC | 25 | 0 | 11* | -2 | 0 | · | 2
CO[C@@H]1CN(C)C(=O)c2cc(NC(=O)Nc3ccc(Cl)cc3)ccc2OC[C@@H](C)N(C(=O)Nc2c(C)noc2C)C[C@@H]1C | -23[16.7 µM] | · | · | · | · | · | ·
O=C(CSC1=NCCS1)Nc1ccc(F)cc1 | 14 | -1 | 0 | -20 | -3 | 3 | -1
COCCNC(=O)c1ccccc1NC(=O)c1ccc(OC)c(OC)c1 | -53 | 0 | 11* | 13 | 4 | 0 | 2
CCCCCc1ccc(OCCCC[n+]2ccccc2)c(CCCCC)c1 | · | -6 | 0 | -5 | · | -1 | ·
C[C@H]1CN([C@@H](C)CO)C(=O)c2cccc(NC(=O)c3cnccn3)c2O[C@@H]1CN(C)CC1CC1 | 43[16.7 µM] | · | · | · | · | · | ·
C[C@@H]1CN([C@H](C)CO)C(=O)c2c(c3ccccc3n2C)-c2ccccc2CO[C@H]1CN(C)C(=O)Cc1ccccc1 | -32 | -2 | 0 | -27 | -4 | · | ·
CC(=O)Nc1ccc(NC(=O)CSc2nnc(NC(=O)Cc3ccc(F)cc3)s2)cc1 | · | -1 | 8.3* | -6 | -4 | -1 | 2
NC(N)=NN=C1c2ccccc2-c2ccccc21 | -17 | 0 | 201* | -19 | -7 | -1 | -5
O=C1CC(N2CCC(c3nc4ccccc4[nH]3)CC2)C(=O)N1c1cccc(F)c1 (stereo not drawn) | 8 | 3 | 5.8* | 9 | 0 | 4 | 3
SMILES | HIV Env fusion | FXN GAA850 act | V-ATPase pHluor | NR2E3 ag-1 | GalR3 antag | NR2E3 ag-2 | VATPase regulator
Cc1cccc(Cn2nc(C)c(NC(=O)c3ccc(F)cc3)c2C)c1 | 6 | 0 | -2 | -15 | -7 | 0 | ·
CCN1CCN(C(=O)c2cc(S(=O)(=O)Nc3ccc(S(C)(=O)=O)cc3)ccc2Cl)CC1 | -4 | 0 | 10* | -2 | -8 | 2 | 1
c1ccc(COCCCn2cc(-c3ccccc3)nn2)cc1 | 3 | 0 | 10* | -11 | -2 | 2 | -2
O=C(C[C@H]1CC[C@H]2[C@@H](COC[C@H](O)CN2CC2CCCCC2)O1)NCc1ccc(F)cc1 | 17[16.7 µM] | · | · | · | · | · | ·
Cc1ccc(CN2CCNC(=O)C2CC(=O)N(C)CCc2ccccc2)cc1 (stereo not drawn) | -19 | -2 | 11* | 9 | 0 | -3 | 1
Fc1cccc(CNCc2ccc3c(c2)OCO3)c1 | -7 | 0 | 1 | -3 | -8 | 0 | ·
CC(C)(C)C(=O)Nc1ccc(S(=O)(=O)N2CCCC2)cc1 | -15 | 0 | 8.5* | 15 | -9 | -1 | 0
O=C1CSC(c2ccccc2[N+](=O)[O-])N1c1cccc(F)c1 (stereo not drawn) | 7 | -1 | 8.3* | -16 | -3 | -3 | 9
N#CC1=C(N)N(c2ccccc2)C2=C(C(=O)CCC2)C1c1ccsc1 (stereo not drawn) | -47 | 1 | 10* | -6 | -1 | 5 | -3
C[C@@H]1CCCCO[C@@H](CN(C)C(=O)NC2CCCCC2)[C@H](C)CN([C@H](C)CO)C(=O)c2cc(NS(=O)(=O)c3ccccc3)ccc2O1 | -5[16.7 µM] | · | · | · | · | · | ·
CC(C)C(NC(=O)c1ccccc1NC(=O)c1ccccc1)C(=O)NCCCn1ccnc1 (stereo not drawn) | · | 2 | 9.5* | 7 | · | 6 | 1
CO[C@@H]1CN(C)C(=O)c2ccc(NC(C)=O)cc2OC[C@@H](C)N(C(=O)CC2CC2)C[C@H]1C | 10[16.7 µM] | · | · | · | · | · | ·
COc1ccc(NC(=O)/C(C#N)=C\c2ccc(Br)o2)cc1 | -6 | 3 | -3 | -32 | -5 | 1 | ·
Cc1ccc(C)c(OCc2ccc(C(=O)Nc3ccc([N+](=O)[O-])cn3)o2)c1 | 4 | -2 | 9.9* | -21 | -1 | 0 | 5
O=c1[nH]c2c(c(=O)[nH]1)CCCCCC2 | 4 | -1 | -1 | 1 | -1 | · | ·
CO[C@@H]1CC[C@H]2CCN(C)C(=O)C[C@@H](c3ccccc3)CN(C)C(=O)c3cccc(C#N)c3OC[C@@H]1O2 | -4[16.7 µM] | · | · | · | · | · | ·
Cc1cc(C(=O)O)c2ccccc2n1 | -100 | -1 | 16* | 10 | 1 | -1 | 4
Cc1noc(C)c1S(=O)(=O)N(C)C[C@H]1Oc2ccc(NS(=O)(=O)c3cn(C)cn3)cc2CC(=O)N([C@H](C)CO)C[C@H]1C | -8[16.7 µM] | · | · | · | · | · | ·
COC(=O)CSc1nnc(COc2cccc3ccccc23)o1 | 7 | 0 | -2 | -12 | -13 | 4 | ·
O=C(Oc1coc(CSc2nnc(NC(=O)c3cccs3)s2)cc1=O)c1ccccc1 | -20 | 1 | 9.3* | -23 | -1 | -2 | -3
